TRPC4 block = blocks the mouse TRPC4 cation channel; Q9QUQ5; HEK293 TRPC4beta/mu-opioid, DAMGO-evoked Fluo4 calcium flux; active compounds read low; B-score at 10 µM; actives 0.39% (n = 300,000);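 active means B-score over 3 SD under the library average, no early fluorescence shift, positive overall ratio signal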
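material = TRPC4beta/mu-opioid receptor HEK293 cell line | probe or stimulus = sequential submaximal and maximal DAMGO stimulation | compound dosing = one concentration per compound | measured by = Fluo4 Ca2+ flux fluorescence | evaluation = integrated fluorescence ratio relative to baseline, converted to per-well B score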
TRPC4 act = TRPC4 (mouse) channel activation; Q9QUQ5; HEK293 TRPC4beta/mu-opioid, Fluo4 calcium fluorescence; active compounds read high; B-score at 10 µM; actives 0.49% (n = 310,000);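 active means B-score above 5 SD of library B-scores, and initial fluorescence ratio not above library mean plus 5 SD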;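 further: positive B-score marks a calcium rise read as TRPC4 activation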
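Assay system: HEK293 stable line with TRPC4beta plus mu-opioid receptor. Times: dye 45 min RT, read 110 s. Measured by: kinetic Fluo4 calcium fluorescence. Measure: B score of integrated ratio. Controls: assay buffer as low control, maximal DAMGO as high control.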
TRPC4 PAM = TRPC4 (mouse) allosteric potentiation; Q9QUQ5; HEK293 TRPC4beta/mu-opioid, DAMGO EC20, Fluo-4 Ca2+ flux; active compounds read high; B-score at 10 µM; actives 0.42% (n = 310,000);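 active means B-score of calcium response area above 5 SD of library B-scores, with initial fluorescence ratio within 5 SD of library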
TRPC6 inhibitor = inhibitors of mouse TRPC6 channel. HEK293-TRPC6, membrane potential dye, ACh-evoked depolarization; active compounds read low. actives 1.1% (n = 310,000). AID 2553. B-score at 10 µM;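 active means B-score under library mean minus 3 SD, initial fluorescence not abnormally high, positive integrated signal ratio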;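 further: B-score derived from integrated fluorescence ratio over the kinetic read; more negative B-score means stronger inhibition of depolarization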
TRPC6 activator = mouse TRPC6 channel activation; Q61143; HEK293-TRPC6 membrane potential dye fluorescence; active compounds read high; B-score at 10 µM; actives 0.13% (n = 310,000); AID 2550;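 active means B-score of the integrated fluorescence ratio above library mean plus 3 SD, and starting fluorescence ratio within library mean plus 5 SD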;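 further: higher score means more depolarization so channel activation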
Hits are given with their value; n = inactive; x = no result shown. This is a sample that favours compounds with a hit; in the whole collection about 2.3% have one here.

SMILES	TRPC4 block	TRPC4 act	TRPC4 PAM	TRPC6 inhibitor	TRPC6 activator
CC(C)(Cc1ccccc1)/[N+]([O-])=C\c1ccccc1	n	n	n	n	n
Cc1ccc(C(=O)OCCN(C)Cc2ccccc2)cc1	n	n	n	n	n
O=C(c1ccc(Cl)cc1)C1CCCN(Cc2cccn2-c2cccnc2)C1 (stereo not drawn)	n	n	n	n	n
CCOC(=O)N1CCC(N2Cc3cccc(C(=O)Nc4ccc(OCC)cc4)c3C2=O)CC1	n	n	n	n	n
Cc1ccc(N(CC(=O)NC2CCCC2)C(=O)CNC(=O)c2cccs2)cc1F	-7	n	n	n	n
N#C/C(=C\c1ccc(N2CCOCC2)o1)C(=O)NC1CCCCC1	n	n	n	n	n
O=C(NCCNC(=O)c1cccc(O)c1)c1cccc(O)c1	n	n	n	n	n
CN1CCN(c2ncnc3c2[nH]c2ccc(F)cc23)CC1	n	n	n	n	n
CCOc1cccc(C(=O)NC2=NCCS2)c1	n	n	n	n	n
C=C(C)Cn1c(SCC)nc2ccccc2c1=O	-5	n	n	n	n
CC1(C)Cc2c(C#N)c(NCc3ccco3)nc(-c3ccco3)c2CO1	n	n	n	n	n
CCSc1nsc(NC(=O)Nc2ccccc2F)n1	n	n	n	n	n
COC(=O)c1cccc(NC(=O)CC2NCCNC2=O)c1 (stereo not drawn)	n	n	n	n	n
O=Cc1c[nH]c2ncccc12	n	n	n	n	n
COc1ccc(CC(=O)NCCS(=O)(=O)N2CCN(c3ccccc3)CC2)cc1OC	n	n	n	n	n
CCc1cccc(OCC(=O)Nc2ccc(C(=O)O)cc2NC(=O)COc2cccc(CC)c2)c1	-8	n	n	n	n
COc1ccc2c(=O)c3c(=O)n(CCc4ccccc4)c(C(C)C)nc3oc2c1	n	n	n	n	n
CC(C)(C)CN1CCC(Oc2cccc(C(=O)N3CCC[C@H]3CO)c2)CC1	n	n	n	n	n
Cc1ccccc1CNC(=O)C(=O)NCC1OCCCN1S(=O)(=O)c1cccs1 (stereo not drawn)	n	n	n	n	n
COC(=O)C1=C(C)N(Cc2ccccc2)C(=S)N[C@H]1c1ccccc1	-6	n	n	n	n
CC1(C)CC2CC(C)(CN2C(=O)c2cc(-c3ccc(O)cc3)on2)C1 (stereo not drawn)	-6	n	n	n	n
Cc1noc(C)c1CCC(=O)NC1CCCN(Cc2ccc(CC(C)C)cc2)C1 (stereo not drawn)	n	101	n	n	n
N#CC1=C(N)C(C#N)(C#N)C(c2cccnc2)C2CCCC=C12 (stereo not drawn)	n	n	n	n	n
Nc1ccc(-c2cc3ccccc3oc2=O)cc1	n	n	n	n	n
CN1CCN(c2cc3c(c4c2[nH]c2ccccc24)C(=O)CC(C)(C)C3)CC1	n	79	n	n	n
SMILES	TRPC4 block	TRPC4 act	TRPC4 PAM	TRPC6 inhibitor	TRPC6 activator
C=CCOC(=O)C1=C[C@H](c2ccc(C(F)(F)F)cc2)[C@@H](CCCO)[C@H](OCC)O1	-5	n	n	n	n
O=C(Nc1ccccc1)N1CCN(c2nc3ccccc3s2)CC1	n	43	n	n	n
Cc1cc(Cl)c(OCCOCCN2CCNCC2)c(Cl)c1	n	62	n	n	n
CCC1CCc2sc(C(=O)NCC(c3ccc(OC)cc3)N3CCCC3)cc2C1 (stereo not drawn)	n	55	n	n	n
COC(=O)CN(C#N)c1nc(NCc2ccccc2)nc(OC)n1	n	n	n	n	n
Cc1ccc2c(c1)C1CN(C)CCC1N2C(=S)NC(=O)c1ccc(Br)cc1 (stereo not drawn)	n	n	17	n	n
Cc1ccn2cc(CCNC(=O)C3CC=CCC3C(=O)O)nc2c1 (stereo not drawn)	n	202	n	n	n
Cc1cc(NCCCCO)n2c(nc3ccccc32)c1C#N	n	n	n	n	n
O=S(=O)(c1ccc(Cl)cc1Br)N1CCCCC1	n	n	17	n	n
CN1CCN(S(=O)(=O)c2ccc(Oc3cccc(C(F)(F)F)c3)nc2)CC1	n	n	n	n	n
O=C(Nc1cc(Cl)ccc1-n1cncn1)c1cc(F)c(F)c(F)c1F	n	n	n	n	n
O=C(Nc1nnc2n1CCS2)c1ccc(Br)o1	n	n	68	n	n
